In PubChem BioAssay AID624467 (The Scripps Research Institute Molecular Screening Center, 2012) one finds activation data, which are given here for 56 molecules.

About 3,600 (1%) of roughly 360,000 compounds were called active.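 How the source made its calls: active means activation above the mean activation of all test compounds in the run plus 3 SD (cut at about 38% in these data); inactive means the rest.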 Only a selection was taken, and actives are over-represented in it overall.

Chain of Trace amine-associated receptor 1 (Homo sapiens) (Q96RJ0 whole entry, looked up): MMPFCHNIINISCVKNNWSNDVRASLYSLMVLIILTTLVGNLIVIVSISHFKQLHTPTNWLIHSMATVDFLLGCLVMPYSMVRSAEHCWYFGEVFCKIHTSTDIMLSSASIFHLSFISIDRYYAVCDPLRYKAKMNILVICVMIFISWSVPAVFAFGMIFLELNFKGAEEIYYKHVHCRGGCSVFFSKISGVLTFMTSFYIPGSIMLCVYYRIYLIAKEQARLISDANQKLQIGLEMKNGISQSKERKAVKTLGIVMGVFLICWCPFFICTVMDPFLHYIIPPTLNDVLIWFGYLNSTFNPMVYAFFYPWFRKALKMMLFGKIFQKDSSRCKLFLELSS

This assay has as its target Trace amine-associated receptor 1 (Homo sapiens) (UniProt Q96RJ0). In words: activators of TAAR1 calcium mobilization – Fluo-8 calcium fluorescence, CHO RD-HGA16 cells, primary screen (AID 624467). The note with it: CHO RD-HGA16 TAAR1, Fluo-8 calcium fluorescence; at 3 µM; active compounds read high; vehicle wells 0%, saturating PEA agonist 100%. Summed up: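 Benchmarks: low control DMSO, high control PEA (EC100); System: CHO RD-HGA16 cells carrying human TAAR1 plus Gα16; Detection: Fluo-8 fluorescence, 5 s baseline then 140 s kinetic read; Schedule: 17-24 h plating, Fluo-8 75 min 37 °C, 30 min RT; Read-out basis: % activation from peak over basal fluorescence ratio, DMSO-to-PEA scaled.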
A general note: Calcium flux is commonly read through the fluorescence of an indicator in the cells.
Take `COc1ccc(C2c3ccc(O)cc3Oc3ncn(CCCO)c(=N)c32)cc1OC` (stereo unspecified): the activation is 0.73% (inactive).

With `COc1cc(S(=O)(=O)N2CCN=C2c2ccccc2)ccc1Cl`, the activation is -0.47% (inactive).

For `CCCCc1c(-c2ccc(Cl)cc2)ncn1CCc1ccccc1OC`, the activation was 54.2% (active).

As to `Cc1c(C(=O)NCc2ccc(C#N)cc2)sc(=O)n1Cc1ccc(C(=O)N(C)C)cc1`, the activation is 2.3% (inactive).

`Cc1ccc(C)c(CN2CCC(CNC(=O)C3CCCN(c4ncnc5c4nc4n5CCCCC4)C3)CC2)c1` (stereo unspecified): the activation was -0.04% (inactive).

`C=CC1=CCN(S(=O)(=O)C(C)(C)C)[C@@H]1CCO`: the activation is 3.56% (inactive).

As to `O=C(COc1ccc(Br)cc1F)NC1CCN(Cc2ccccc2)CC1`, the activation is 7.63% (inactive).

Regarding `CCOC(=O)[C@]12CCCC=C1N(CCC1=CCCCC1)C(=O)[C@H](CC(=O)NCCCOC)C2`, the activation is -0.95% (inactive).

For the molecule `FC(F)(F)c1ccc(-n2cn[nH]c2=S)cc1`, the activation is 0.73% (inactive).

Turning to `O=C(COC(=O)Cc1c[nH]c2ccccc12)NCCc1ccccc1`, the activation was 8.93% (inactive).

Turning to `CCN(CC)c1ccc2oc(=O)c(C)nc2c1`, the activation is 81% (active).

For the molecule `Cn1nnc(NC(=S)NC(=O)c2ccccc2)n1`, the activation is 0.43% (inactive).

On to `CCc1c(-c2ccccc2OC)ncn1CCc1ccccc1OC`, for which the activation was 53% (active).

Turning to `CC(NC(=O)c1cc(-c2ccccc2)on1)c1ccccc1` (stereo unspecified), the activation was 52% (active).

On to `Cc1ccc(NC(=O)Cn2c(C)csc2=O)cc1`, for which the activation is 0.43% (inactive).

Turning to `Cc1c(CN2CCCCC2)c(O)n(CCO)c(=O)c1C#N`, the activation was 11.5% (inactive).

For `O=C(COc1ccc(F)cc1Br)NCC1COc2ccccc2O1` (stereo unspecified), the activation is -1.29% (inactive).

On to `O=C(NCCCc1ccccc1)C(=O)NCC1OCCN1S(=O)(=O)c1ccccc1` (stereo unspecified), for which the activation was 8.57% (inactive).

On to `CCCc1c(-c2ccccc2F)ncn1Cc1ccccc1OC`, for which the activation was 5.04% (inactive).

Take `CCC(c1nnnn1Cc1ccco1)N(CCc1ccccc1)Cc1cc2cccc(C)c2[nH]c1=O` (stereo unspecified): the activation is 43.8% (active).

With `CN(C(=O)COC(=O)c1ccc(Br)o1)c1c(N)n(Cc2ccccc2)c(=O)[nH]c1=O`, the activation is 0.16% (inactive).

Take `COc1cccc(-c2cc(CNC(=O)[C@@H](Cc3ccccc3)NC(=O)[C@H]3O[C@@H](n4cnc(C(N)=O)n4)[C@H](O)[C@@H]3O)no2)c1`: the activation is 2.47% (inactive).

As for `CCn1cc(CN2CCC(C(=O)Nc3cccc(-c4cccc(Cl)c4)c3)CC2)cn1`, the activation is 16.6% (inactive).

On to `Cc1cc(OCCCC(=O)NCCN2C(=O)S/C(=C\c3cccnc3)C2=O)ccc1Cl`, for which the activation is 16.7% (inactive).

Take `NC(=O)C1=C[C@H](c2csc3ccccc23)C[C@H](OCc2ccc(CO)cc2)O1`: the activation is 60.3% (active).

`CC1(C)OC(=O)C2=C(CC(CCc3ccccc3)OC2c2ccc(Cl)cc2)O1` (stereo unspecified): the activation was -0.49% (inactive).

Turning to `c1ccc(C2CNCc3c2ccc2ccccc32)cc1` (stereo unspecified), the activation was 82% (active).

On to `CCCCCOc1ccc(CSC2=NCCN2)cc1[N+](=O)[O-]`, for which the activation was 40.3% (active).

`Cc1ccc2oc(=O)ccc2c1`: the activation was 0.04% (inactive).

Take `Cc1ccc(S(=O)(=O)n2nc(OC(=O)C(C)(C)C)cc2N)cc1`: the activation is 2.73% (inactive).

In the case of `COc1ccc(C(C(O)C(=O)c2c[nH]c3ccccc23)N2CCN(c3ccccc3)CC2)cc1` (stereo unspecified), the activation was 39.9% (active).

In the case of `Cc1ccc(NC(=O)CC2C(=O)N(Cc3ccccc3)C(=S)N2NC(=O)c2cccc(F)c2)c(C)c1` (stereo unspecified), the activation was 9.32% (inactive).

As to `CC(=O)N(CC(O)CO)c1c(I)c(C(=O)NCC(O)CO)c(I)c(C(=O)NCC(O)CO)c1I` (stereo unspecified), the activation was 0.12% (inactive).

For `CCCc1nnc(SCC(=O)N2C(C)CCCC2C)n1CC` (stereo unspecified), the activation was 7.54% (inactive).

With `CCc1ccc(NC(=O)Nc2ccncc2)cc1`, the activation was 30.2% (inactive).

Turning to `COc1ccc(OC)c(NC(=O)c2ccc3c(c2)CCN3S(C)(=O)=O)c1`, the activation was 2.63% (inactive).

On to `CC(C)c1c(C(=O)N/N=C/c2ccccc2C(=O)O)nnn1-c1nonc1N`, for which the activation was 2.66% (inactive).

Take `CN(C)S(=O)(=O)N1CCC(Oc2cccc(C(=O)NCCCC3CCCC3)c2)CC1`: the activation was 11.3% (inactive).

With `COC(=O)c1ccc(CN2C(=O)[C@]3(OCCC=C[C@H]3C)c3c(Br)cccc32)cc1`, the activation was 2.59% (inactive).

As for `Cc1ccc2c(c1)N(S(=O)(=O)c1cc(-c3cc(C)no3)ccc1C)CCO2`, the activation is 0.2% (inactive).

In the case of `COc1cc(NC(=O)CN2C(=O)NC(C)(c3ccc(OC(F)F)cc3)C2=O)cc(OC)c1OC` (stereo unspecified), the activation is 5.76% (inactive).

As for `CN(O)C(=S)c1ccccc1`, the activation is 4.65% (inactive).

Regarding `O=C(C(=O)N1CCC(CNC(=O)c2cccnc2Cl)CC1)c1cccs1`, the activation was 1.11% (inactive).

For `COc1ccc(-n2c(-c3ccc(Cl)cc3)n[nH]c2=S)c(OC)c1`, the activation is 1% (inactive).

`CCCOc1ccc(-c2c(C(=O)N/N=C/c3ccco3)nnn2-c2nonc2N)cc1`: the activation is 74.1% (active).

Take `O=C(NCc1ccccc1)[C@H]1CCCN1C(=O)[C@H]1CCCN1C(=O)c1cc(F)cc(F)c1`: the activation is -0.16% (inactive).

As to `CC(C)[C@H](NC(=O)N1CCn2c1nc1ccccc12)C(=O)NC1CC1`, the activation was 1.88% (inactive).

Turning to `C=CCN=C1NC(c2ccccc2)C(C(=O)OC)=C(C)N1Cc1ccc(C(F)(F)F)cc1` (stereo unspecified), the activation is 26.7% (inactive).

As for `CCc1ccc(-c2nn(-c3ccccc3C)cc2C(=O)N2CCN(C3CCS(=O)(=O)C3)CC2)cc1` (stereo unspecified), the activation is 1.27% (inactive).

On to `C=CCNC(=S)N1CCc2[nH]c3ccccc3c2C1`, for which the activation was 6.5% (inactive).

Take `O=S(=O)(c1cccs1)N1CCCc2nc(-c3ccc(Br)cc3)ccc21`: the activation was 1.37% (inactive).

`COc1ccccc1CCn1cnc(-c2ccccc2)c1C(C)C`: the activation is 8.43% (inactive).

Regarding `CC(=O)NC1=NN(C(C)=O)C(C)(c2ccc(Cl)s2)S1` (stereo unspecified), the activation was 5.71% (inactive).

Consider `Cc1ccc(C(=O)NC(C)c2ccccc2)cc1Br` (stereo unspecified), for which the activation is -1.3% (inactive).

Consider `O=[N+]([O-])c1cccc(S(=O)(=O)NCc2ccccn2)c1`, for which the activation is 2.02% (inactive).

Consider `CN(c1cccc(NC(=O)Nc2ccc(Cl)cc2)c1)S(C)(=O)=O`, for which the activation was 46.9% (active).
